Experimental findings from ChEMBL document CHEMBL2062417, “Biotinylated quercetin as an intrinsic photoaffinity proteomics probe for the identification of quercetin target proteins” (Bioorg Med Chem, 2011) are described below.

SMILES strings stand for the structures. Activity calls are given as the source filed them. No cut-off for these calls is given here.

Experiment [1] deals with Eukaryotic translation initiation factor 3 subunit F (Homo sapiens) (UniProt O00303). Put plainly: Binding affinity to EIF3F in human Jurkat cells at 150 uM followed by UV irradiation for 30 mins with Wood's glass filtered medium pressure mercury arc light prior to cell lysis measured after denaturing wash by LC-MS/MS based pull down assay. The gist of the method:
(§1)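 Silver-stained bands from cells irradiated before lysis were excised, destained, reduced with 10 mM DTT, alkylated with 50 mM iodoacetamide and digested with trypsin overnight. Peptides were extracted in 1% TFA/50% acetonitrile. Nano-C18 LC used a 2–50% acetonitrile gradient with 0.1% formic acid over 50 min at 260 nL/min, followed by MS/MS identification.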

For experiment [2], the target named is T1, Ubiquitin-like modifier-activating enzyme 1 (Homo sapiens) (UniProt P22314).
T1 sequence (whole entry): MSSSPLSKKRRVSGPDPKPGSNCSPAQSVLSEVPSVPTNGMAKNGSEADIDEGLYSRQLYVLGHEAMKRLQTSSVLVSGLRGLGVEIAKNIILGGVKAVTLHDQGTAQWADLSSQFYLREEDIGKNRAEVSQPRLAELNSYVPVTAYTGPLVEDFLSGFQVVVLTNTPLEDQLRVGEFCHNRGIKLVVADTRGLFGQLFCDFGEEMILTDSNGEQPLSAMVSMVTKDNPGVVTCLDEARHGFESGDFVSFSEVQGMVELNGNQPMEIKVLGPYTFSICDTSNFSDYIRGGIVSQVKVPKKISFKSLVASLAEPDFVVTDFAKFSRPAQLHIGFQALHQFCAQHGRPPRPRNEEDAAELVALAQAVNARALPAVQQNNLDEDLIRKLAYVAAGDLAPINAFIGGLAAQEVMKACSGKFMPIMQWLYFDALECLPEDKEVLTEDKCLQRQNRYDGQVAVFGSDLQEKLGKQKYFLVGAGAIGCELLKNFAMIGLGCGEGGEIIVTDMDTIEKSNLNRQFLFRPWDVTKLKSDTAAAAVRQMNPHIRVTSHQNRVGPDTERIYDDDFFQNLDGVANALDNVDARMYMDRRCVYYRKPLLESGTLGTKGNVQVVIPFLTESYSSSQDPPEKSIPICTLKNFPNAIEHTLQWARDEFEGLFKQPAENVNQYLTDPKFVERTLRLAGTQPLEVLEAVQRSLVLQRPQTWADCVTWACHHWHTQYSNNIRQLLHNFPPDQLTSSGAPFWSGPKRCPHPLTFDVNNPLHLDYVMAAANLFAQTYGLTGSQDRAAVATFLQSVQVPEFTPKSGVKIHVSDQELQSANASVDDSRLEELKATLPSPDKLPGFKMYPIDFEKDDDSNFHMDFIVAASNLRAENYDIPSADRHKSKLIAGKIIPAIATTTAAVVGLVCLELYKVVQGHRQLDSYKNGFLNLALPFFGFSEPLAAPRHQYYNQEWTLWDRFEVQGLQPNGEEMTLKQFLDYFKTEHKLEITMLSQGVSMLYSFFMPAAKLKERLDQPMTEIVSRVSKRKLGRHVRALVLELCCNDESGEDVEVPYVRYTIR
Briefly: Binding affinity to UBA1 in human Jurkat cells at 150 uM followed by UV irradiation for 30 mins with Wood's glass filtered medium pressure mercury arc light prior to cell lysis measured after denaturing wash by LC-MS/MS based pull down assay. In short, it runs like this:
as §1

Experiment [3] concerns the target Actin, cytoplasmic 1 (Homo sapiens) (UniProt P60709). Put plainly: Binding affinity to ACTB in human Jurkat cells at 150 uM followed by UV irradiation for 30 mins with Wood's glass filtered medium pressure mercury arc light after cell lysis measured after denaturing wash by SDS-PAGE based pull down assay. The gist of the method:
(§2)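 Jurkat cells were grown in RPMI with 10% FBS (about 15×10^6 cells) and treated 2 h with 150 μM BioQ in 3% aqueous DMSO. They were heat-shocked at 43 °C for 30 min, recovered 1 h at 37 °C, and UV-irradiated (320–400 nm, peak 365 nm, 30 min, 4 °C) before or after sonication lysis. Streptavidin-agarose capture ran 1 h. Beads were washed ≥3× with lysis buffer or 2% SDS Tris pH 7.4, boiled, run on 12% SDS-PAGE and silver-stained.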

The test system of experiment [4] is Jurkat. Put plainly: Binding affinity to quercetin binding protein in human Jurkat cells at 150 uM followed by UV irradiation for 30 mins with Wood's glass filtered medium pressure mercury arc light before cell lysis measured after denaturing wash by Western blotting based pull down assay in presence of heat shock. The gist of the method: (§3)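 Streptavidin pull-downs from heat-shocked, BioQ-treated (150 μM), UV-irradiated Jurkat cells received a 2% SDS wash. Proteins were transferred from SDS gels to nitrocellulose and blocked overnight in 3% BSA at 4 °C. Blots were probed 1 h with HRP-conjugated anti-biotin antibody and developed with 4-chloro-1-naphthol/0.01% H2O2, with no-UV and no-probe controls.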
(In general: In western blotting, separated proteins are transferred to a membrane and probed.)

The species named for another experiment is Homo sapiens. Put plainly: Binding affinity to CK2 at 150 uM after 30 mins by silver staining based pull down assay. The gist of the method: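 CK2 (17.5–70 nM) was mixed with 150 μM BioQ in 400 μL 10 mM PBS pH 7.2 with protease inhibitors, with or without 10 mM MgCl2 and 2 μM ATP. Samples were irradiated 30 min on ice (320–400 nm, peak 365 nm) or left unirradiated. Capture was on streptavidin agarose for 1 h, with washes in lysis buffer or 2% SDS Tris buffer, then boiling, SDS-PAGE and silver staining.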

Experiment [5] deals with Eukaryotic translation initiation factor 3 subunit F (Homo sapiens) (UniProt O00303). Briefly: Binding affinity to EIF3F in human Jurkat cells at 150 uM followed by UV irradiation for 30 mins with Wood's glass filtered medium pressure mercury arc light after cell lysis measured after denaturing wash by SDS-PAGE based pull down assay. The gist of the method: as §2
In experiment [6] the target is Heat shock protein HSP 90-alpha (Homo sapiens) (UniProt P07900). Put plainly: Binding affinity to HSP90AA1 in human Jurkat cells at 150 uM followed by UV irradiation for 30 mins with Wood's glass filtered medium pressure mercury arc light prior to cell lysis measured after denaturing wash by LC-MS/MS based pull down assay. In short, it runs like this: as §1
Experiment [7] concerns Jurkat. Briefly: Binding affinity to quercetin binding protein in human Jurkat cells at 150 uM followed by UV irradiation for 30 mins with Wood's glass filtered medium pressure mercury arc light after cell lysis measured after denaturing wash by Western blotting based pull down assay in presence of heat shock. The gist of the method:
as §3

In experiment [8] the test system is Jurkat. Put plainly: Inhibition of heat shock-induced HSP70 expression in human Jurkat cells at 145 uM treated 2 hrs before beat shock challenge measured after 8 hrs by Western blotting. Format: functional, cell-based. In short, it runs like this: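 Jurkat cells (low basal HSP70) got 145 μM compound or DMSO vehicle for 2 h, then a 30 min 43 °C heat shock and 8 h recovery at 37 °C. HSP70 and actin were read by Western blot. Controls were unheated cells and heated cells with no additive.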

Experiment [9] addresses Actin, cytoplasmic 1 (Homo sapiens) (UniProt P60709). Briefly: Binding affinity to ACTB in human Jurkat cells at 150 uM followed by UV irradiation for 30 mins with Wood's glass filtered medium pressure mercury arc light prior to cell lysis measured after denaturing wash by SDS-PAGE based pull down assay. The gist of the method: as §2
The target in experiment [10] is Eukaryotic translation initiation factor 3 subunit F (Homo sapiens) (UniProt O00303). Put plainly: Binding affinity to EIF3F in human Jurkat cells at 150 uM followed by UV irradiation for 30 mins with Wood's glass filtered medium pressure mercury arc light prior to cell lysis measured after denaturing wash by SDS-PAGE based pull down assay. In short, it runs like this:
as §2

The target of experiment [11] is T1, Ubiquitin-like modifier-activating enzyme 1 (Homo sapiens). Briefly: Binding affinity to UBA1 in human Jurkat cells at 150 uM followed by UV irradiation for 30 mins with Wood's glass filtered medium pressure mercury arc light after cell lysis measured after denaturing wash by SDS-PAGE based pull down assay. In short, it runs like this:
as §2

Eukaryotic translation initiation factor 3 subunit F (Homo sapiens), sequence (O00303 whole entry): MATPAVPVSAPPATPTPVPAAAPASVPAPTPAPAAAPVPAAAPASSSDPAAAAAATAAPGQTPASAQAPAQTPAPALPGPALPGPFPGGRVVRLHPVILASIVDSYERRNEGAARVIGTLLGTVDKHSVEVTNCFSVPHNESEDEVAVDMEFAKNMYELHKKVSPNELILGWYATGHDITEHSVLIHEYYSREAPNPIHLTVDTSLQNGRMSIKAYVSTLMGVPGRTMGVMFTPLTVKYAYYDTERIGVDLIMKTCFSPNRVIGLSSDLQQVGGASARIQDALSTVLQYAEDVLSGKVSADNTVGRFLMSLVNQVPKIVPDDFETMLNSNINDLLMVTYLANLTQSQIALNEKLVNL

Take `O=C(CCCC[C@@H]1SC[C@@H]2NC(=O)N[C@@H]21)NCCOCCOCCNC(=O)COc1cc(O)c2c(=O)c(O)c(-c3ccc(O)c(O)c3)oc2c1`: the outcome (in experiment [1]; in experiment [2]; in experiment [3]; in the experiment with Jurkat [4]; in experiment [5]; in [6]) was Active. In addition, the outcome (in the experiment on Jurkat [7]; in experiment [9]; in experiment [10]; in [11]) was Active. Besides, the outcome in the experiment listed under Homo sapiens was inactive. The inhibition result in the experiment with Jurkat [8] was “Active”.
